Screening results deposited in PubChem BioAssay by several laboratories.
This is a sample that favours compounds with a hit; in the whole collection about 2.6% have one here.
Calb FLC: C. albicans growth modulation with fluconazole; growth inhibition, % (no concentration beside the values); actives 0.57% (n = 300,000); C. albicans CaCi-2 (fluconazole-resistant clinical isolate) + fluconazole, Alamar Blue growth, 48 h; AID 1979;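 active means growth inhibition above about 58% in most replicates, limit read from the data, passing the limit was not always enough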;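 further: all wells also contain fluconazole at 8 µg/ml as a sub-toxic cotreatment; 0% = median of DMSO wells and 100% = median of geldanamycin control wells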
VIM-2 inh: inhibitors of Pseudomonas aeruginosa VIM-2 metallo-beta-lactamase; inhibition, % at 5.6 µM; purified VIM-2, nitrocefin hydrolysis, epi-absorbance fluorescence; actives 0.89% (n = 290,000);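 active means inhibition above the mean of all tested compounds plus 3 SD, cutoff set per screening run, cut at about 7.5% in these data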;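 further: red hydrolysis product quenches plate fluorescence so inhibitors raise well fluorescence; 0% = enzyme with DMSO and 100% = DMSO without enzyme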
ASAP1 inh: ASAP1 ArfGAP inhibition | ASAP1-stimulated ARF1 GTP hydrolysis, GDP FP detection | Q9ULH1 | AID 624377 | inhibition, % at 16.5 µM | actives 0.19% (n = 360,000); in the data active means inhibition above about 25%;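 further: 0% = vehicle with enzyme and substrate and 100% = no enzyme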
Target sequence (Q9ULH1 325-724 limits assumed): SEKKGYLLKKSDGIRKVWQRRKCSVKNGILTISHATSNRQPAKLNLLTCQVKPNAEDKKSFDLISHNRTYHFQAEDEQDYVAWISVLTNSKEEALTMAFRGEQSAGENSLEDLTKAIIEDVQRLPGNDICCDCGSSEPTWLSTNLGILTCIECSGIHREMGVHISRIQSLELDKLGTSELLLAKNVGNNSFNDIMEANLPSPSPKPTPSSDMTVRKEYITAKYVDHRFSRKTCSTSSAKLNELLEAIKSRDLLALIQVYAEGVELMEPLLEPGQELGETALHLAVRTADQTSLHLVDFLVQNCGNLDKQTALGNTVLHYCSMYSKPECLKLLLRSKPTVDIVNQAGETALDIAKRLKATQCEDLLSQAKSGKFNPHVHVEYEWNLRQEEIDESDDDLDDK
PHOSPHO1 inh: inhibitors of human PHOSPHO1 phosphatase. Q8TCT1. recombinant PHOSPHO1, absorbance phosphatase assay. inhibition, % at 13.3 µM. actives 1.1% (n = 290,000); in the data active means inhibition above about 60%
ARFGAP1 inhibitor: inhibits rat ARF GTPase activating protein 1 | inhibition, % at 16.5 µM | Arfgap1-stimulated ARF1 GTP hydrolysis, GDP FP detection | Q62848 | AID 651572 | actives 0.26% (n = 360,000);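 active means inhibition above a per-plate limit, mean inhibition of low control wells plus 3 SD, cut at about 25% in these data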;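 further: 0% = DMSO wells with enzyme and 100% = wells lacking Arfgap1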
Target sequence (Q62848 1-136 limits assumed): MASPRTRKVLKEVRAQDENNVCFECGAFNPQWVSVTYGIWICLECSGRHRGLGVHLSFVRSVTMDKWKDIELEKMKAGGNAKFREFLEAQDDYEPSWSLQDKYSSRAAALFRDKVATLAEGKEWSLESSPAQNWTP
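Material: truncated rat Arfgap1 GAP domain; Incubation: compound-enzyme preincubation 20 min, reaction 120 min, detection 60 min, 25 °C; Read-out: percent inhibition of Arfgap1-stimulated GTP hydrolysis; Technique: FP, GDP Alexa 633 tracer displaced from anti-GDP antibody, 620/688 nm; Controls: No-Arfgap1 wells (100%) versus DMSO full-reaction wells (0%); Replication: single well per compound.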
IMP-1 inh: blocks Pseudomonas aeruginosa IMP-1 metallo-beta-lactamase; purified IMP-1, nitrocefin hydrolysis, epi-absorbance fluorescence; inhibition, % at 5.6 µM; actives 0.45% (n = 290,000);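 active means inhibition above the mean plus 3 SD of all compounds in the same screening run, cut at about 4.5% in these data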;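 further: 0% = IMP-1 with DMSO and 100% = DMSO wells lacking enzyme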
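System: purified recombinant IMP-1 beta-lactamase. Medium: Zinc- and detergent-supplemented HEPES buffer, pH 7.1. Compound: one 5.6 µM dose […]. Schedule: 15 min preincubation plus 25 min reaction at 25 °C. Technique: Epi-absorbance fluorescence, 480 nm excitation, 530 nm emission.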
Starred values were filed as active, the others as inactive.

For CCOC(=O)C1CCN(S(=O)(=O)c2ccc(CN3C(=O)c4cccnc4C3=O)cc2)CC1 the results were Calb FLC -5, VIM-2 inh 2, ASAP1 inh -8, PHOSPHO1 inh -11, ARFGAP1 inhibitor 5 and IMP-1 inh -3.
Cc1ccc(C)c(NNC(=O)C(=O)NNc2cc(C)ccc2C)c1 was read as Calb FLC -24, VIM-2 inh -2, ASAP1 inh -7, PHOSPHO1 inh 44, ARFGAP1 inhibitor -12 and IMP-1 inh -1.
Cc1ccc(NC(=O)c2sc3ncn(CC(=O)N4CCN(c5ccccn5)CC4)c(=O)c3c2C)cc1Cl was read as Calb FLC -6, VIM-2 inh -2, ASAP1 inh 12, PHOSPHO1 inh 64*, ARFGAP1 inhibitor -3 and IMP-1 inh -3.
c1ccc(-c2ccc3c(n2)CCCN3Cc2ccccn2)cc1 was read as ASAP1 inh -11 and ARFGAP1 inhibitor 12.
Screening Clc1ccc2c(N/N=C/c3cccnc3)ccnc2c1 returned Calb FLC 44, VIM-2 inh 11*, ASAP1 inh -5, PHOSPHO1 inh -8, ARFGAP1 inhibitor 8 and IMP-1 inh 1.
For CC(C)=CCCC1=CC[C@H]2[C@@H](C1)C(C(C)C)=CC(=O)[C@@]2(C)O the results were ASAP1 inh -2 and ARFGAP1 inhibitor 7.
For C=CCN1[C@@H](C)[C@H](c2ccccc2)Oc2cccc(NCC(C)C)c2S1(=O)=O the results were ASAP1 inh 2 and ARFGAP1 inhibitor 2.
`COc1cccc(C(=O)NNC(=O)c2ccc3ccccc3c2O)c1` gave Calb FLC 102*, ASAP1 inh -3 and ARFGAP1 inhibitor 6.
For S=c1[nH]ncn1/N=C/c1ccc(N2CCOCC2)cc1 the results were Calb FLC -15, VIM-2 inh -2, ASAP1 inh 7, PHOSPHO1 inh 88*, ARFGAP1 inhibitor 10 and IMP-1 inh -6.
Cc1cc(N2CCN(c3ccccc3)CC2)n2c(n1)nc1ccccc12 was read as Calb FLC 10, VIM-2 inh 11*, ASAP1 inh -21, PHOSPHO1 inh -11, ARFGAP1 inhibitor -2 and IMP-1 inh -4.
Screening Cc1c(OCC(=O)NCC2CCC(C(=O)O)CC2)ccc2c3c(c(=O)oc12)CCC3 (stereo unspecified) returned Calb FLC -2, VIM-2 inh 9.4*, ASAP1 inh -2, PHOSPHO1 inh 8, ARFGAP1 inhibitor 3 and IMP-1 inh -4.
For N#C/C(=N/Nc1ccc(OC(F)(F)F)cc1)C(N)=S the results were Calb FLC 81*, VIM-2 inh -4, ASAP1 inh -3, PHOSPHO1 inh 20, ARFGAP1 inhibitor -9 and IMP-1 inh 0.
Screening CC(=O)N1CCN(C(=O)c2cc(C)nc3ccccc23)CC1 returned Calb FLC -2, VIM-2 inh -2, ASAP1 inh 4, PHOSPHO1 inh 60*, ARFGAP1 inhibitor -3 and IMP-1 inh -1.
For Cc1c(OCc2nn[nH]n2)ccc2c3c(c(=O)oc12)CCCC3 the results were Calb FLC 3, VIM-2 inh 7.8*, ASAP1 inh 5, PHOSPHO1 inh -18, ARFGAP1 inhibitor 16 and IMP-1 inh -4.
O=C(C(=O)N1CCC(CNS(=O)(=O)c2ccccc2OC(F)(F)F)CC1)c1cc2ccccc2o1 was read as ASAP1 inh -1 and ARFGAP1 inhibitor 8.
`C[C@@H]1CNC(=O)c2c(C(=O)N(C)Cc3ccccc3)ncn21` gave ASAP1 inh -11 and ARFGAP1 inhibitor -5.
`O=C(NCCCN1CCOCC1)c1ccccc1N1C(=O)[C@@H]2Cc3c([nH]c4ccccc34)C(c3ccccc3)N2C1=O` (stereo partly specified) gave ASAP1 inh 5 and ARFGAP1 inhibitor -4.
CCOc1ccc(NC(=O)C(=O)NCc2ccncc2)cc1 was read as Calb FLC -1, VIM-2 inh -2, ASAP1 inh 6, PHOSPHO1 inh 68*, ARFGAP1 inhibitor 1 and IMP-1 inh -1.
Screening O=C(c1ccc(Cl)cc1)c1oc2ccccc2c1CS(=O)c1ccccc1 (stereo unspecified) returned Calb FLC 8, VIM-2 inh -2, ASAP1 inh -5, PHOSPHO1 inh 98*, ARFGAP1 inhibitor -12 and IMP-1 inh -3.
Screening CCOc1cc(/C=C(\C#N)C(=O)NCC2CCCO2)ccc1OCC(N)=O (stereo unspecified) returned Calb FLC 105*, VIM-2 inh -4, ASAP1 inh -7, PHOSPHO1 inh 17, ARFGAP1 inhibitor -6 and IMP-1 inh -3.
Cc1cccc(NC(=O)CNC(=O)[C@@H](Cc2ccccc2)NC(=O)[C@H]2O[C@@H](n3ccc(=O)[nH]c3=O)[C@H](O)[C@@H]2O)c1C was read as ASAP1 inh 2 and ARFGAP1 inhibitor -6.
`Cc1ccc(S(=O)(=O)C(C#N)c2nc3ccccc3nc2N2CCN(C)CC2)cc1C` (stereo unspecified) gave Calb FLC 83*, VIM-2 inh -2, ASAP1 inh 11, PHOSPHO1 inh 19, ARFGAP1 inhibitor 20 and IMP-1 inh -3.
For CN(c1cccnc1)c1ccc(NC(=O)Cc2c[nH]c3ccccc23)cc1-c1cccnc1F the results were ASAP1 inh 2 and ARFGAP1 inhibitor -11.
For Cc1ccc2[nH]c(=O)c(C3C(C#N)=C(N)Oc4c3ccc3cccnc43)cc2c1 (stereo unspecified) the results were Calb FLC 99*, VIM-2 inh -1, ASAP1 inh 3, PHOSPHO1 inh 83*, ARFGAP1 inhibitor -6 and IMP-1 inh -1.
N#CC1=C2N=C(N)c3c(sc4c3CCCCC4)N2C2=C(C(=O)CCC2)C1c1ccccc1 (stereo unspecified) was read as Calb FLC 19, VIM-2 inh 0, ASAP1 inh 7, PHOSPHO1 inh 70*, ARFGAP1 inhibitor -5 and IMP-1 inh 0.
Screening CCCCC(=O)NNC(=S)NC(=O)c1ccc([N+](=O)[O-])cc1 returned Calb FLC inconclusive, VIM-2 inh -2, ASAP1 inh 12, PHOSPHO1 inh 61*, ARFGAP1 inhibitor -1 and IMP-1 inh -5.
For COC(=O)c1c(-c2ccc(C)cc2)csc1NC(=O)c1c(-c2ccccc2)noc1C the results were Calb FLC 1, VIM-2 inh 1, ASAP1 inh -1, PHOSPHO1 inh -15, ARFGAP1 inhibitor -11 and IMP-1 inh -1.
FC(F)(F)c1cc(Cl)c2nnc(-c3cccnc3)n2c1 was read as Calb FLC 2, VIM-2 inh -2, ASAP1 inh -3, PHOSPHO1 inh 11, ARFGAP1 inhibitor -4 and IMP-1 inh -3.
Screening CC(C)C[C@@H]1COc2cc(F)ccc2S(=O)(=O)N1 returned ASAP1 inh 4 and ARFGAP1 inhibitor -1.
`Nc1nc(=O)n(C2CCC(CO)O2)cc1F` (stereo unspecified) gave ASAP1 inh -7 and ARFGAP1 inhibitor 3.
